Here are results for 4 compounds from ChEMBL document CHEMBL4177559, “Design, Synthesis, and Evaluation of a Series of Novel Benzocyclobutene Derivatives as General Anesthetics” (J Med Chem, 2017).

Structures are written as SMILES.

Broadly, the clearance is the rate of elimination divided by the concentration. Read a low clearance as a low capacity for elimination. For orientation: ED50 means the dose at which the effect has come halfway, by size or by number of responders. As usually defined, the Cmax is the highest concentration seen after dosing. By AUC is commonly meant the area under the concentration-time curve, a measure of exposure. A higher AUC goes with more exposure.

A short description of series [1]: Clearance in Sprague-Dawley rat at 1 mg/kg, iv administered as single dose. It counts as ADME, organism-based. The note with it: in vivo.
For series [2], the system named is Mus musculus. Put plainly: Anesthetic activity in iv dosed ICR mouse assessed as onset time for loss of righting reflex administered as single bolus dose. It counts as functional. Summed up: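 ICR mice (fasted, 18−22 g, 10 per dose group, 7−9 groups) got one tail-vein iv bolus (~10 s) in 5% DMSO/5−10% Solutol HS-15/85−90% saline. Onset was the time from dosing to loss of righting reflex.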

Series [3] deals with Mus musculus. Put plainly: Anesthetic activity in iv dosed ICR mouse assessed as anesthetic duration time by measuring loss of righting reflex administered as single bolus dose. The class given is functional. Summed up: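 Fasted ICR mice (18−22 g, 10 per group) received a single ~10 s lateral tail-vein bolus in 5% DMSO/5−10% Solutol HS-15/saline. Duration was the time from dosing to recovery of righting reflex, recorded at the dose giving 100% loss of righting reflex.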

The test system of series [4] is Mus musculus. Put plainly: Anesthetic activity in iv dosed ICR mouse assessed as dose required to produce anesthesia administered as single bolus dose. It counts as functional. The gist of the method: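 Fasted ICR mice (18−22 g, male and female) were randomised into 7−9 dose groups of 10 each. Each received one intravenous bolus over about 10 s in the lateral tail vein. Vehicle was 5% DMSO, 5−10% Solutol HS-15 and 85−90% saline. The endpoint was loss of righting reflex, and ED50 was derived by nonlinear fitting of dose–response.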

Series [5] is described as follows: Therapeutic index, ratio of LD50 for toxicity in ICR mouse to ED50 for anesthetic effect in ICR mouse. To be noted: in vivo, read-out: Ratio LD50/ED50. It counts as organism-based. The gist of the method: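 Fasted ICR mice (18−22 g, male and female), 7−9 dose groups of 10, given a single ~10 s iv bolus into the lateral tail vein in 5% DMSO, 5−10% Solutol HS-15, 85−90% saline. Loss of righting reflex scored; ED50 and LD50 derived by nonlinear fitting; TI = LD50/ED50.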

Series [6] deals with Rattus norvegicus. The series can be described thus: Cmax in Sprague-Dawley rat at 1 mg/kg, iv administered as single dose. Set-up: dose 1 mg/kg, route intravenous. The note with it: in vivo. It counts as ADME, organism-based.
Series [7] in a line: AUC in Sprague-Dawley rat at 1 mg/kg, iv administered as single dose. It counts as ADME, organism-based. To be noted: in vivo.

In series [1], `CC(C)c1ccc2c(c1O)[C@H](C)C2` displayed a clearance of 77 mL/min/kg.
Consider `CC(C)c1ccc2c(c1O)[C@@H](C)C2`, for which the clearance in series [1] was determined as 67 mL/min/kg.
With `CC(C)c1ccc2c(c1O)C(C)(N=[N+]=[N-])C2` (racemic), the Time is reported as less than 10 s in series [2] and 381.7 s in series [3]. Besides, the ED50 in series [4] came out at 9.4 mg/kg. Moreover, the selectivity ratio in series [5] came to 5.9.
As for `CC(C)c1cccc(C(C)C)c1O` [PROPOFOL], the Time is less than 10 s in series [2] and 303.2 s in series [3]. Further, in series [5], the selectivity ratio came to 2.7. Also, the maximum concentration (Cmax) in series [6] is 384 ng/mL. The same compound displayed an area under the curve (AUC) in series [7] of 77 ng·h/mL.
